We go through 13 compounds from publication PMC8892681 (ACS Omega, 2022).

The term AUC(0-inf) denotes the area under the concentration-time curve extrapolated to infinity. The Cmax is the maximum level reached in the sampled fluid or tissue. One may read the Tmax as the time at which the peak concentration occurs. What is called Papp A→B is the apparent permeability from the apical to the basolateral side of a cell layer. A higher Papp A→B goes with ready permeation. Broadly, the Papp B→A is the apparent permeability from the basolateral to the apical side of a cell layer. What is called efflux ratio is a quotient of directional permeabilities that is used to spot active efflux.

“Also recorded” adds a separate entry of the source. Where two headings read alike, the source gives them in different places. Bounds are passed on as bounds.

One data set concerns C. difficile. The data set is described as follows: MIC by broth microdilution against C. difficile. The data set is classed as cell-based, Clostridioides difficile. (In general: In broth dilution the organism is exposed to a series of concentrations in liquid medium.)
The subject of data set [1] is VREfm. The data set is described as follows: MIC by broth microdilution against E. faecium. Type of data set: cell-based, Enterococcus faecium. To be noted: for fold loss in activity against E. faecium: compared with analogue 1.
Data set [2] relates to E. faecium strain Aus0085. The data set is described as follows: Time-kill assay against E. faecium. The data set is classed as cell-based, Enterococcus faecium.
Data set [3] can be described thus: Pharmacokinetics and urinary/faecal recovery after oral administration in rats. Type of data set: in vivo, Sprague Dawley rats. To be noted: 30 mg/kg; for AUC(0-inf) / Cmax / Tmax / half-life: male, Sprague Dawley, rat, plasma, po; for % dose in urine (0–48 h): unchanged compound, male Sprague Dawley rats, oral, mean ± SD n = 3.
Data set [4] relates to C. difficile strain EDN0008. The data set is described as follows: Time-kill assay against C. difficile. The data set is classed as cell-based, Clostridioides difficile.
In data set [5] the test system is human erythrocytes. In words: Haemolysis assay. Type of data set: cell-based. To be noted: 1 h, 37 °C. The method, boiled down: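 Human whole blood collected in K2-EDTA and pelleted at 500 g for 5 min. RBCs washed twice in saline and once in PBS, then diluted 1:50 in PBS. Test compound made at 20× in DMSO and added 1:20 (final 0.125−128 mg/L). Incubated 1 h at 37 °C. Controls were DMSO vehicle and 1% (v/v) Triton X-100. After centrifugation at 500g, supernatant A450 was read. Three biological replicates.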

For a further data set, the system named is Caco-2 cell monolayers. The data set is described as follows: Caco-2 cell permeability. Type of data set: in vitro ADME. (Passage across Caco-2 layers is used to estimate intestinal permeability.)
Data set [6] deals with VREfm. Particulars: range of clinically relevant E. faecium strains; cited from earlier work.
The test system of another data set is HepG2. To be noted: cited from earlier work.
Data set [7] deals with human erythrocytes. Particulars: cited from earlier work.
The nature of the next data set: Caco-2 cell permeability. The data set is classed as in vitro ADME. To be noted: human, Caco-2, pH 7.4.
Where [8] appears, read: exposure to 4 μg/mL, up to 48 h.

With `CC(CN)c1ccc(Oc2ccc(-c3noc(-c4ccc(O)cc4)n3)cc2)cc1.Cl` (racemic) [15f, (RS)-4-(3-(4-(4-(1-Aminopropan-2-yl)phenoxy)phenyl)-1,2,4-oxadiazol-5-yl)phenol Hydrochloride], the “fold loss in potency against C. difficile” value with C. difficile (compared with the ethyl linker 15e) is 5 fold.

Turning to `O=C(O)CCc1ccc(Oc2ccc(-c3noc(-c4ccc(O)cc4)n3)cc2)cc1` [9g, 3-(4-(4-(5-(4-Hydroxyphenyl)-1,2,4-oxadiazol-3-yl)phenoxy)phenyl)propanoic Acid], the “fold loss in potency against C. difficile” value in the data set on C. difficile (4 position versus same substituent at 2 and 3 positions / analogue 1) came to 4 fold.

For the compound `Cl.NCc1ccccc1Oc1ccc(-c2noc(-c3ccc(O)cc3)n2)cc1` [15a, 4-(3-(4-(2-(Aminomethyl)phenoxy)phenyl)-1,2,4-oxadiazol-5-yl)phenol Hydrochloride], in the data set on VREfm [1], the “fold loss in activity against E. faecium” value amounted to 4 fold.

Take `Cl.NCCc1ccccc1Oc1ccc(-c2noc(-c3ccc(O)cc3)n2)cc1` [15b, 4-(3-(4-(2-(2-Aminoethyl)phenoxy)phenyl)-1,2,4-oxadiazol-5-yl)phenol Hydrochloride]: in the data set on VREfm [1], the “fold loss in activity against E. faecium” value is recorded as 4 fold.

`Cl.NCc1ccc(Oc2ccc(-c3noc(-c4ccc(O)cc4)n3)cc2)cc1` [15d, 4-(3-(4-(4-(Aminomethyl)phenoxy)phenyl)-1,2,4-oxadiazol-5-yl)phenol Hydrochloride]: the “fold loss in activity against E. faecium” value in the data set with VREfm [1] is reported as 2 fold.

On to `Cl.NCCc1ccc(Oc2ccc(-c3noc(-c4ccc(O)cc4)n3)cc2)cc1` [15e, 4-(3-(4-(4-(2-Aminoethyl)phenoxy)phenyl)-1,2,4-oxadiazol-5-yl)phenol Hydrochloride], for which the “time to 100% kill of VREfm” value in data set [2] (4 μg/mL) is listed as at most 24 h. Further, the “time to 100% kill of VREfm” value in data set [2] (8 μg/mL (2× MIC of 15e)) is at most 1 h. In addition, in [2] (setting [8]), the “regrowth of VREfm in time-kill assay” value was “remained undetectable”. The “regrowth of VREfm in time-kill assay” value in [2] (exposure to 8 μg/mL) is reported as “no rebounding growth observed”. Further, in data set [3], the AUC(0-inf) turned out to be 0.9 ± 0.22 µM·h, the concentration peaked (Cmax) at 160 ± 38 nM, the Tmax stood at 2.5 h and the half-life is 2 ± 0.3 h. Besides, the “% dose in urine (0–48 h)” value in data set [3] is 0.08 ± 0.03%. In addition, the “time to 100% kill of C. difficile” value in data set [4] is on record as at most 3 h. Besides, the “fold loss in activity against E. faecium” value with VREfm [1] came to 2 fold. For the same compound, the “concentration leading to substantial levels of haemolysis” value in the data set with human erythrocytes [5] is at least 64 µg/mL.

Consider `Cl.NCCCc1ccc(Oc2ccc(-c3noc(-c4ccc(O)cc4)n3)cc2)cc1` [15h, 4-(3-(4-(4-(3-Aminopropyl)phenoxy)phenyl)-1,2,4-oxadiazol-5-yl)phenol Hydrochloride], for which the “fold increase in activity against E. faecium” value in the data set with VREfm [1] (propylamine versus ethylamine linker (15e)) is listed as 2 fold.

`C[N+](C)(C)CCc1ccc(Oc2ccc(-c3noc(-c4ccc(O)cc4)n3)cc2)cc1.[I-]` [26a, 2-(4-(4-(5-(4-Hydroxyphenyl)-1,2,4-oxadiazol-3-yl)phenoxy)phenyl)-N,N,N-trimethylethan-1-aminium Iodide]: in data set [3], the AUC(0-inf) was found to be 0.28 ± 0.27 µM·h, the Cmax came to 39 ± 46 nM, the Tmax was 2.8 ± 2 h and the half-life was 5.3 ± 2.1 h. For the same compound, in data set [3], the “% dose in urine (0–48 h)” value turned out to be 0.06 ± 0.03%. For the same compound, the “fold decrease in activity against E. faecium” value with VREfm [1] (compared with the primary amine 15e) is 2 fold. Moreover, in the data set on Caco-2 cell monolayers (not detected in acceptor chamber, fully recovered in donor chamber), the “permeability across Caco-2 cell monolayer (in words)” value is on record as “complete impermeability; also recorded: no detectable permeability”.

On to `CN[C@H](CC(C)C)C(=O)N[C@H]1C(=O)N[C@@H](CC(N)=O)C(=O)N[C@H]2C(=O)N[C@H]3C(=O)N[C@H](C(=O)N[C@H](C(=O)O)c4cc(O)cc(O)c4-c4cc3ccc4O)[C@H](O)c3ccc(c(Cl)c3)Oc3cc2cc(c3O[C@@H]2O[C@H](CO)[C@@H](O)[C@H](O)[C@H]2O[C@H]2C[C@](C)(N)[C@H](O)[C@H](C)O2)Oc2ccc(cc2Cl)[C@H]1O` [Vancomycin, vancomycin, reference compound], for which, in data set [4] (C. difficile EDN0008, 1 at ≥2 × MIC (12–48 μg/mL), vancomycin 8 μg/mL), the “killing activity in time-kill assay” value is reported as “bacteriostatic activity”. Besides, in the data set on C. difficile (broth microdilution, 48 h anaerobic, biological triplicate), the “C. difficile MIC” value came to 2 µg/mL.

Regarding `Oc1ccc(-c2nc(-c3ccc(Oc4ccccc4)cc3)no2)cc1` [compound 1, 4-(3-(4-Phenoxyphenyl)-1,2,4-oxadiazol-5-yl)phenol], the “time to 100% kill of VREfm” value in data set [2] (4 μg/mL) is reported as at most 24 h; in [2] (8 μg/mL (2× MIC of 15e)), at most 1 h. The “regrowth of VREfm in time-kill assay” value in data set [2] (setting [8]) was “rebounding growth of VREfm was observed after 48 h”; in data set [2] (exposure to 8 μg/mL), “no rebounding growth observed”. In addition, in data set [4], the “killing activity in time-kill assay” value is reported as “rapid bactericidal activity”. Moreover, the “E. faecium MIC90” value in the data set with VREfm [6] was 2 µg/mL. Also, the HepG2 viability entry in the data set with HepG2 (at concentrations higher than 2 μg/mL) is reported as “reduced viability”. Further, the “toxicity against HepG2” value with HepG2 (at the E. faecium MIC90 (2 μg/mL)) is recorded as “not toxic”. In addition, the “concentration leading to haemolysis in human erythrocytes” value in the data set with human erythrocytes [7] is above 64 µg/mL.

The compound `CC(C)NCC(O)COc1cccc2ccccc12` (centres unmarked) [propranolol] yielded a Papp A→B at 120 min in the data set “Caco-2 cell permeability” of 42 ± 2.5 ×10⁻⁶ cm/s.

Consider `COC(=O)c1ccccc1-c1c2ccc(=N)cc-2oc2cc(N)ccc12` [rhodamine 123], for which, in the data set “Caco-2 cell permeability”, the Papp A→B at 120 min amounted to 1.6 ± 0.13 ×10⁻⁶ cm/s, the Papp B→A at 120 min worked out at 12 ± 2.7 ×10⁻⁶ cm/s and the efflux ratio at 120 min came out at 7.3.

Take lucifer yellow: the Papp in the data set with Caco-2 cell monolayers (low permeability marker, acceptor solution) is < 1 10^–6 cm/s.
